Reference: article PMC3215871 (Cancer Chemotherapy and Pharmacology, 2011)
Where “and” joins values, the source holds several entries; their conditions need not be identical. Equal entries are not always repeated. Where two headings read alike, the source gives them in different places. Values belong to the compound of their own block, whether it stands above or below them. Peptide text beside a SMILES is read from it. * marks the point of attachment. Cbz = O=C(OCc1ccccc1)*

What was measured:
[1] = Pharmacokinetics of EGCG in mice; type: in vivo; settings: for Cmax: read-out: mean Cmax
In short: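 Naïve female nude or male CB-17 SCID mice aged 5–8 weeks given EGCG in 0.9% saline: PO 50, IV 50 and 100, or SC 50 mg/kg. Cardiac blood taken under CO2 from 5 min to 48 h; EDTA plasma stabilised 1:1 with ascorbic acid/EDTA, stored at −80°C, assayed by LC/MS/MS. Concentrations at bortezomib dosing times projected from these profiles.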

[2] = test system: mouse xenograft models of human MM; settings: cited from earlier work
glioblastoma cell line = settings: 20 μM EGCG, 20 nM bortezomib; cited from earlier work
RPMI-8226 cells = assay: Bortezomib–EGCG combination matrix, ATP luminescence cell viability; type: cell-based, human
[3] = cited from earlier work; for maximal plasma concentration: humans, 800 mg EGCG supplements
[4] = cited from earlier work
20S proteasome [5] = target: T1, 20S proteasome (Mus musculus, UniProt O55234); assay: 20S proteasome activity in blood, enzymatic assay; type: in vivo, mice; settings: for inhibition at 0.8 mg/kg: mouse
T1 sequence (O55234 60-264): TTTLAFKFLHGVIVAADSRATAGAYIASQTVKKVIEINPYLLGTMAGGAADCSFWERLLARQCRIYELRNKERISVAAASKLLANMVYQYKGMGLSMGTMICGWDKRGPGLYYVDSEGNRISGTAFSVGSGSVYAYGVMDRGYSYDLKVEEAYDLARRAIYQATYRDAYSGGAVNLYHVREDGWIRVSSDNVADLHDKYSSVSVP
In short: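 20S proteasome activity in blood measured by an enzymatic assay on samples taken 4 h after dosing. Schedules were bortezomib 0.8 mg/kg IV, EGCG 50 mg/kg IV alone, EGCG 50 mg/kg IV then bortezomib 2 min later, or EGCG 50 mg/kg SC then bortezomib 30 or 60 min later. Inhibition expressed relative to vehicle controls.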

[6] = test system: phospho-β-catenin (Ser33/Ser37/Thr41), GADD34 and ATF3; assay: Western blot of xenograft tumors for proteasome substrate and ER stress markers; type: in vivo, human; settings: 4 h
In short: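 CWR22 xenograft tumours harvested 4 h after dosing with bortezomib 0.8 mg/kg IV, EGCG 50 mg/kg IV, or EGCG (IV, then bortezomib 2 min later; SC, then bortezomib 30 or 60 min later). Western blots probed for phospho-β-catenin (Ser33/Ser37/Thr41), GADD34 and ATF3, compared with vehicle controls.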

20S proteasome [7] = target: T2, 20S proteasome (Homo sapiens, UniProt P28074); assay: 20S proteasome activity in xenograft tumors, enzymatic assay; type: in vivo
T2 sequence (P28074 60-263): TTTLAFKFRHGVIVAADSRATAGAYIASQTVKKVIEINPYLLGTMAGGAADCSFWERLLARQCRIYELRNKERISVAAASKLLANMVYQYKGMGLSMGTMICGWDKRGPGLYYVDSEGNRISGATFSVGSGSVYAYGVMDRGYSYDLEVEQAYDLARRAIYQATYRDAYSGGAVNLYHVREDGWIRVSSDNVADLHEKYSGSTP
In short: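 CWR22 human prostate tumor fragments were implanted subcutaneously by trocar in the flank of male CB-17 SCID mice aged 5–8 weeks. Tumor-bearing mice received an IV dose of the test compound. At 4 h, tumors were collected and 20S proteasome activity was measured by an enzymatic assay. Inhibition is expressed as a mean percentage relative to vehicle-treated controls.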

MM cell lines = settings: 10 nM bortezomib, several MM cell lines; cited from earlier work
[8] = test system: CWR22 human prostate xenograft tumors; assay: In vivo antitumor activity; set-up: species or system mice
In short: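 Male CB-17 SCID mice aged 5–8 weeks implanted SC in the flank (trocar) with CWR22 fragments; randomised at 150–250 mm3 (n = 9/group). EGCG 50 mg/kg IV or SC BIW for 7 doses; ascorbic acid 40 or 500 mg/kg PO QD for 22 days; vehicle 0.9% saline. Calipers BIW; volume = 0.5 × length × width². TGI from mean volumes versus control on day 22 or 25.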

[9] = cited from earlier work; remark: listed apart in the source
[10] = Pharmacokinetics of ascorbic acid; type: in vivo, mice; settings: for Cmax / Tmax: male, CB-17 SCID, mouse, po
In short: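 Male CB-17 SCID mice bearing CWR22 tumours (naïve mice also sampled) given ascorbic acid 40 or 500 mg/kg PO in 0.9% saline. Cardiac blood taken at 0.5–6 h into lithium heparin; plasma stabilised 1:1 with 10% metaphosphoric acid, stored at −80°C. LC/MS/MS in negative ion MRM mode (m/z 175.0/114.8).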

RPMI8226 cells = settings: cited from earlier work
[11] = humans, oral dose of 1,250 mg; cited from earlier work
[12] = human plasma, within an hour post-dose; cited from earlier work
[13] = iv, read-out: mean 20S proteasome inhibition

Projected plasma concentration of EGCG at the time of bortezomib dosing ([1]; 50 mg/kg IV EGCG, 2 min interval): 224 µM | Projected plasma concentration of EGCG at the time of bortezomib dosing ([1]; 50 mg/kg SC EGCG, 30 min interval): 11 to 16 µM | Projected plasma concentration of EGCG at the time of bortezomib dosing ([1]; 50 mg/kg SC EGCG, 60 min interval): 4 to 8 µM | time plasma concentration remained higher than 3 μM ([1]; IV and SC dosing at 50 mg/kg): ~2 h | maximal EGCG concentration ([1]; SC 50 mg/kg): > 25 µM | EGCG plasma concentration ([1]; SC 50 mg/kg, 30 min post-dose, first study): 16.2 µM | EGCG plasma concentration ([1]; SC 50 mg/kg, 30 min post-dose, second study): 11.3 µM | EGCG plasma concentration ([1]; SC 50 mg/kg, 1 h post-dose, first study): 8.4 µM | EGCG plasma concentration ([1]; SC 50 mg/kg, 1 h post-dose, second study): 3.9 µM | EGCG plasma concentration ([1]; SC 50 mg/kg, 2 h post-dose, first study): 2.8 µM | EGCG plasma concentration ([1]; SC 50 mg/kg, 2 h post-dose, second study): 2.5 µM | mean plasma Tmax ([1]; SC 50 mg/kg, naïve male CB17 SCID mice, both studies): 0.083 h | plasma levels of EGCG ([1]; after IV dosing (50 and 100 mg/kg), within 30 min of dosing): < 20 µM | maximal plasma concentration ([1]; oral dosing 50 mg/kg): < 0.1 µM | Cmax ([1]; SC 50 mg/kg, naïve male CB17 SCID mice, first study): 33.7 µM | Cmax ([1]; SC 50 mg/kg, naïve male CB17 SCID mice, second study): 26 µM | mean plasma Tmax ([1]; single oral dose 50 mg/kg, naïve female nude mice): 0.5 h | inhibition of proteasome activity compared with vehicle controls (20S proteasome [5]; blood, EGCG 50 mg/kg IV alone, 4 h (Fig. 4a)): No inhibition | inhibition of proteasome activity compared with vehicle controls (20S proteasome [7]; tumor, EGCG 50 mg/kg IV alone, 4 h (Fig. 4a)): No inhibition
SMILES: O=C(O[C@@H]1Cc2c(O)cc(O)cc2O[C@@H]1c1cc(O)c(O)c(O)c1)c1cc(O)c(O)c(O)c1 [EGCG, epigallocatechin gallate]
effect on the antitumor effects of bortezomib ([2]; oral EGCG 25 or 50 mg/kg, bortezomib i.p. 0.5 mg/kg): inhibits the antitumor effects | effect on proteasome inhibition by bortezomib (glioblastoma cell line): blocked proteasome inhibition | antagonism of 40 nM bortezomib (RPMI-8226 cells; EGCG 3.8 μM): no antagonism | cytotoxicity of EGCG on its own (RPMI-8226 cells; EGCG 100 μM): cytotoxic | impact on the cytotoxicity of bortezomib (RPMI-8226 cells; EGCG concentrations of up to 0.4 μM): no impact | EGCG concentration required for a substantial shift in the potency of bortezomib (RPMI-8226 cells; RPMI8226 cell viability): > 1000 nM | EGCG concentration measured clinically ([3]; humans taking EGCG supplements): 0.6 to 3 µM | maximal plasma concentration ([3]; taken after fasting): approximately 3 μM and 1,522 ng/ml | maximal plasma concentration ([3]; taken with food): approximately 0.6 μM and 294 ng/ml | plasma concentration ([4]; 50 mg/kg EGCG administered intragastrically, at 50 min): approximately 60 nM | maximal plasma concentrations ([4]; mice, oral dosing of 50 and 80 mg/kg): 0.06 to 0.28 µM | levels of phospho-β-catenin, GADD34, and ATF3 ([6]; EGCG 50 mg/kg IV on its own): does not change levels | EGCG concentrations that antagonized the cytotoxic effect of bortezomib (MM cell lines): ≥ 2.5 µM | TGI ([8]; EGCG 50 mg/kg IV BIW alone): −15.3% | TGI ([8]; EGCG 50 mg/kg SC BIW single agent): 3.6%

SMILES: CC(C)C[C@@H](C=O)NC(=O)[C@H](CC(C)C)NC(=O)[C@H](CC(C)C)NC(=O)OCc1ccccc1 [MG-132] (Cbz-Leu-Leu-Leu-aldehyde)
effect of EGCG on the proteasome inhibitor [9]: has no effect

SMILES: CC(C)C[C@H](NC(=O)[C@H](CC(C)C)NC(=O)[C@H](CC(C)C)NC(=O)OCc1ccccc1)B(O)O [MG-262]
effect of EGCG on the proteasome inhibitor [9]: antagonizes

Cmax ([10]; plasma, 40 mg/kg): 72.8 µM | Tmax ([10]; plasma, 40 mg/kg): 4 h | Cmax ([10]; plasma, 500 mg/kg): 193 µM | Tmax ([10]; plasma, 500 mg/kg): 2 h | time elevated plasma level above endogenous is maintained ([10]; oral dosing 40 and 500 mg/kg): at least 6 h | levels of endogenous ascorbic acid ([10]; plasma, naïve or CWR22 tumor-bearing male CB-17 SCID mice): 48.3 to 59.2 µM
SMILES: O=C1O[C@H]([C@@H](O)CO)C(O)=C1O [ascorbic acid]
effect on the antitumor effects of bortezomib ([2]; oral vitamin C 40 mg/kg/day, bortezomib IV 0.1 mg/kg): inhibits the antitumor effects | antagonism of the activity of bortezomib (RPMI8226 cells; 30 μM ascorbic acid, 5 and 10 nM bortezomib): partially antagonized | antagonism of the activity of bortezomib (RPMI8226 cells; 250 μM ascorbic acid, 5–10 nM bortezomib): nearly complete antagonism | maximal concentrations [11]: approximately 150 μM | TGI ([8]; ascorbic acid 40 mg/kg PO QD alone): −24.4% | TGI ([8]; ascorbic acid 500 mg/kg PO QD alone): −15.5%

increase in the IC50 of bortezomib (RPMI-8226 cells; 3.8 μM EGCG versus no EGCG): 2.5 fold | IC50 (RPMI-8226 cells; read-out: Btz IC50, RPMI-8226 cells, 48 h, EGCG 425 nM (0.4 μM)): 7 nM | inhibition at 0.8 mg/kg (20S proteasome [5]; [13]): 44% | inhibition at 0.8 mg/kg (20S proteasome [5]; read-out: mean proteasome inhibition): 59% | inhibition at 0.8 mg/kg (20S proteasome [7]; [13]): 52%
SMILES: CC(C)C[C@H](NC(=O)[C@H](Cc1ccccc1)NC(=O)c1cnccn1)B(O)O [bortezomib, reference compound]
effect of EGCG on the proteasome inhibitor [9]: antagonizes | drop of plasma concentrations [12]: more than 10 fold | levels of phospho-β-catenin, GADD34, and ATF3 compared with vehicle controls ([6]; bortezomib 0.8 mg/kg IV): elevated levels | TGI ([8]; bortezomib 0.8 mg/kg IV BIW alone, vitamin C study (Fig. 5b)): 62.8% | TGI ([8]; bortezomib 0.8 mg/kg IV BIW single agent, across EGCG studies, versus control): 53.9–58.9%

SMILES: Cc1c(O)cccc1C(=O)N[C@@H](CSc1ccccc1)[C@H](O)CN1C[C@H]2CCCC[C@H]2C[C@H]1C(=O)NC(C)(C)C [nelfinavir]
effect of EGCG on the proteasome inhibitor [9]: has no effect
